Data as given in ChEMBL document CHEMBL1141573, “Quinolone 3-carboxylic acid pharmacophore: design of second generation HIV-1 integrase inhibitors” (J Med Chem, 2008).
Active and inactive are the calls of the source. No cut-off for these calls is given here.

How the values were obtained:
[1] = target: T1, Human immunodeficiency virus type 1 integrase (Human immunodeficiency virus 1, UniProt Q7ZJM1); test: Inhibition of HIV1 integrase 3'-end processing activity
Summary of the method: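 Wild-type recombinant IN, 200 nM final, preincubated with inhibitor at 30 °C for 30 min in buffer with 7.5 mM MnCl2, 10% DMSO, 25 mM MOPS pH 7.2. Then 20 nM 5′-32P-labeled 21-mer U5 LTR duplex substrate added, incubated a further 1 h. 21-mer to 19-mer conversion gives % inhibition versus DNA-alone and no-drug controls. IC50 from log concentration versus % inhibition.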

[2] = target: T1, Human immunodeficiency virus type 1 integrase; test: Inhibition of HIV1 integrase strand transfer activity
[3] = target: Human immunodeficiency virus type 1 integrase (Human immunodeficiency virus 1) (UniProt Q7ZJM1); test: Inhibition of HIV1 integrase at 100 uM
Human immunodeficiency virus type 1 integrase (Human immunodeficiency virus 1), sequence (Q7ZJM1 as listed by the source): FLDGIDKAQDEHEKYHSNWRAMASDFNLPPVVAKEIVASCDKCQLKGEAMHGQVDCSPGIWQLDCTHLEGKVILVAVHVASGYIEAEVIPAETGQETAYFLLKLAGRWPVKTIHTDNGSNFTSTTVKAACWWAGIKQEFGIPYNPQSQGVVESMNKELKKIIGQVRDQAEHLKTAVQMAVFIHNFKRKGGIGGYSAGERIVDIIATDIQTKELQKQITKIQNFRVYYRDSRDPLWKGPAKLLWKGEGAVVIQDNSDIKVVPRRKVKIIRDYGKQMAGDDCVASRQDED
Summary of the method: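 Wild-type recombinant IN (200 nM final) preincubated with compound 30 min at 30 °C in buffer with 7.5 mM MnCl2, 10% DMSO, MOPS pH 7.2. Then 20 nM 5′-32P-labeled 21-mer U5 LTR duplex added for 1 h. Reactions quenched with formamide loading dye. Conversion to 19-mer (3′-processing) and strand transfer products gives % inhibition versus DNA alone and DNA plus IN.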

[4] = tested on: Human immunodeficiency virus 1; test: Antiviral activity against HIV1 in MT4 cells assessed as inhibition of viral-induced cytopathic effect by MTT method; assay type: functional, organism-based; details: Human immunodeficiency virus 1, MT4
Summary of the method: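 MT-4 cells (RPMI 1640 with 10% heat-inactivated FCS, 2 mM L-glutamine, 37 °C, 5% CO2) infected with 100–300 CCID50 of HIV-1(IIIB) in presence of 5-fold serial compound dilutions. Viral CPE read by MTT reduction to formazan measured spectrophotometrically. IC50 = concentration giving 50% protection against CPE.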

[5] = Cytotoxicity against human MT4 cells; assay type: cell-based
Summary of the method: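 Viability of mock-infected MT-4 cells after 5 days of incubation, measured by MTT reduction to formazan read spectrophotometrically; CC50 derived.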

T1 sequence (Q7ZJM1 whole entry): as the sequence (Q7ZJM1 as listed by the source) above

O=C(O)CN1C(=O)/C(=C2\SC(=S)N(C(Cc3ccccc3)C(=O)O)C2=O)c2ccccc21 (stereo unspecified)
IC50 [1]: 92 µM
IC50 [2]: 66 µM

Cc1cc(OCn2ccc(C(=O)O)n2)ccc1Cl
Activity [3]: inactive

CCOc1cc(CNc2nn[nH]n2)ccc1OCc1ccccc1
Activity [3]: inactive

O=C(O)CSc1nnc(-c2ccco2)c(-c2ccco2)n1
IC50 [1]: 18 µM
IC50 [2]: 5 µM

O=C(Nc1ccccc1C(=O)O)c1ccc(CN2CCc3ccccc3C2)cc1
Activity [3]: inactive

O=C(O)CSc1nnc2n(Cc3ccc(F)cc3)c3ccccc3n12
Activity [3]: inactive

COc1cc(CNc2nn[nH]n2)ccc1OCc1cccc(Cl)c1
Activity [3]: inactive

COc1cc(NC(=O)c2ccc3c(c2)C(=O)N(c2ccccc2OC)C3=O)c(C(=O)O)cc1OC
Activity [3]: inactive

CC(C)[C@H](CO)n1cc(C(=O)O)c(=O)c2cc(Cc3cccc(Cl)c3F)ccc21
EC50 [4]: 0.007 µM

COc1cccc(NC(=O)c2sc3[nH]c(=O)c(C(=O)O)cc3c2N)c1
IC50 [1]: 82 µM
IC50 [2]: 43 µM

COc1ccc2[nH]c(SCC(=O)Nc3cc(C(=O)O)ccc3C)nc2c1
Activity [3]: inactive

COc1cc2c(cc1Cc1cccc(Cl)c1F)c(=O)c(C(=O)O)cn2[C@@H](CO)C(C)C
EC50 [4]: 0.0009 µM

O=C(O)c1c[nH]c2ccc(Cc3cccc(Cl)c3F)cc2c1=O
EC50 [4]: 0.805 µM

O=C(O)CSCC(=O)Nc1nc(-c2ccccc2)cs1
Activity [3]: inactive

COc1ccc(/C=C2\C(=O)N(c3nnn[nH]3)N=C2C)cc1OCc1ccccc1Cl
IC50 [1]: 14 µM
IC50 [2]: 5 µM

Cc1ccc2nc(-c3ccc(NC(=O)/C=C/C(=O)O)cc3)sc2c1
IC50 [1]: 48 µM
IC50 [2]: 23 µM

Cc1cc(-c2cccnc2)c(C#N)c(SCC(=O)O)n1
Activity [3]: inactive

O=C(O)CSc1nc(-c2cccs2)cc(C(F)(F)F)n1
IC50 [1]: > 100 µM
IC50 [2]: > 100 µM

Cc1ccc(OCc2nnc(SC(C)C(=O)O)n2-c2ccccc2)cc1 (stereo unspecified)
Activity [3]: inactive

COc1cc(CNc2nn[nH]n2)ccc1OCc1cccc(C)c1
Activity [3]: inactive

CCn1nc(NC(=O)CCC(=O)O)c2cc3cc(C)ccc3nc21
Activity [3]: inactive

CCn1c(CNC(=O)CCC(=O)O)cc2ccccc21
Activity [3]: inactive

O=C(O)CCCC(=O)Nc1nc(-c2cccc3ccccc23)cs1
Activity [3]: inactive

O=C(Nc1ccccn1)c1ccc(NC(=O)C2CC=CCC2C(=O)O)cc1 (stereo unspecified)
Activity [3]: inactive

COc1ccc(-c2nnc(SCC(=O)N/N=C/c3ccccc3C(=O)O)n2-c2ccccc2)cc1OC
Activity [3]: inactive

COc1cc(CNc2nn[nH]n2)ccc1OCc1ccc(F)cc1
Activity [3]: inactive

CCOc1cc(CNc2nn[nH]n2)cc(Cl)c1OCc1ccc(Cl)cc1
IC50 [1]: > 100 µM
IC50 [2]: 52 µM

CC1=NN(c2nnn[nH]2)C(=O)/C1=C\c1cc(Cl)c(O)c(Cl)c1
IC50 [1]: 11 µM
IC50 [2]: 13 µM

COc1ccc(/C=N/Nc2nc(C(=O)O)cs2)cc1
Activity [3]: inactive

O=C(O)COc1ccc2c(-c3ccccc3)cc(=O)oc2c1
Activity [3]: inactive

Cc1ccc(C)c(NC(=O)CSc2ncccc2C(=O)O)c1
Activity [3]: inactive

COc1cc(CNc2nn[nH]n2)ccc1OCc1c(F)cccc1Cl
Activity [3]: inactive

CCOc1cc(CNc2nn[nH]n2)ccc1OCc1ccc(C)cc1
Activity [3]: inactive

O=C(O)C(O)C(O)c1nc2cc3ccccc3cc2[nH]1 (stereo unspecified)
IC50 [1]: > 100 µM
IC50 [2]: 46 µM

O=C(O)C1CC=CCC1C(=O)Nc1ccc(Cc2ccncc2)cc1 (stereo unspecified)
Activity [3]: inactive

COc1cc(CNc2nn[nH]n2)ccc1OCc1ccc(C)cc1
Activity [3]: inactive

CCOc1cc(N(CC)CC)ccc1/C=C1\C(=O)N(c2nnn[nH]2)N=C1C
IC50 [1]: 61 µM
IC50 [2]: 65 µM

CCN(C(=O)CCC(=O)O)c1nc(CC(=O)Nc2ccc(Cl)cc2)cs1
Activity [3]: inactive

O=C(O)CSc1nnc(COc2cccc3ccccc23)o1
Activity [3]: inactive

O=C(O)c1ccccc1NC(=O)c1ccccc1S(=O)(=O)Nc1ccc(Oc2ccccc2)cc1
IC50 [1]: 42 µM
IC50 [2]: 18 µM

CCOc1cc(/C=C2\C(=O)N(c3nnn[nH]3)N=C2C)ccc1OC
IC50 [1]: 75 µM
IC50 [2]: 59 µM

O=C(O)c1ccccc1SCCSc1ccccc1C(=O)O
Activity [3]: inactive

Cc1ccc2nc(NC(=O)CCC(=O)O)sc2c1
Activity [3]: inactive

O=C(O)CSc1nc(Nc2ccccc2)nc(N2CCOCC2)n1
IC50 [1]: > 100 µM
IC50 [2]: > 100 µM

COc1cc(CNc2nn[nH]n2)ccc1OCc1ccc(Cl)cc1
Activity [3]: inactive

Cc1ccc2[nH]c(CNC(=O)CCC(=O)O)cc2c1
Activity [3]: inactive

Cc1ccc2nc(NC(=O)CSCC(=O)O)sc2c1
Activity [3]: inactive

O=C(O)CSc1ccc(-c2nc3ccccc3[nH]2)cn1
Activity [3]: inactive

CCn1nc(NC(=O)CCCC(=O)O)c2cc3cc(C)ccc3nc21
Activity [3]: inactive

O=C(O)C1CC(=O)N(c2ccc(OCc3c(F)cccc3Cl)cc2)C1 (stereo unspecified)
Activity [3]: inactive

Cc1nn(-c2ccccc2)c2sc(-c3nnc(SCC(=O)O)o3)cc12
Activity [3]: inactive

O=C(O)C1CCCCC1C(=O)Nc1ccc(Oc2cccc3ccccc23)cc1 (stereo unspecified)
IC50 [1]: > 100 µM
CC50 [5]: 3.5 µM
IC50 [2]: 34 µM

COc1cc2c(cc1Cc1cccc(Cl)c1F)c(=O)c(C(=O)O)cn2CCO
EC50 [4]: 0.017 µM

CCOc1cc(/C=C2\C(=O)N(c3nnn[nH]3)N=C2C)cc(Cl)c1OCC
IC50 [1]: 7 µM
IC50 [2]: 4 µM

O=C(O)c1cccc(OCC(O)Cn2cnc3ccccc32)c1 (stereo unspecified)
Activity [3]: inactive

CCCn1nc(NC(=O)CCC(=O)O)c2cc3cc(C)ccc3nc21
Activity [3]: inactive

O=C(CSc1nnc(-c2ccc(Cl)cc2)n1-c1ccccc1)N/N=C/c1ccccc1C(=O)O
Activity [3]: inactive

CCOc1cc(C2NC(C(=O)O)CS2)ccc1OCc1cccc(C)c1 (stereo unspecified)
Activity [3]: inactive

O=C(O)CSc1nc(-c2ccccc2)cc(C(F)(F)F)n1
IC50 [1]: > 100 µM
IC50 [2]: > 100 µM

O=C(CSc1ncccc1C(=O)O)Nc1cccc2ccccc12
Activity [3]: inactive

COc1cc(CNc2nn[nH]n2)ccc1OCc1c(Cl)cccc1Cl
Activity [3]: inactive

COc1cc(C2NC(C(=O)O)CS2)ccc1OCc1c(Cl)cccc1Cl (stereo unspecified)
Activity [3]: inactive

Nc1c(C(=O)Nc2ccc(Cl)c(Cl)c2)sc2[nH]c(=O)c(C(=O)O)cc12
IC50 [1]: 14 µM
IC50 [2]: 5 µM

Cc1nc2ccccc2n1CC(O)COc1cccc(C(=O)O)c1 (stereo unspecified)
Activity [3]: inactive

O=C(O)c1cn(CCO)c2ccc(Cc3cccc(Cl)c3F)cc2c1=O
EC50 [4]: 0.076 µM

COc1cc(/C=C2\C(=O)N(c3nnn[nH]3)N=C2C)cc(Cl)c1OC
IC50 [1]: 5 µM
IC50 [2]: 4 µM

Cc1ccc(C(=O)O)cc1NC(=O)CSc1nc2ccccc2s1
IC50 [1]: 63 µM
IC50 [2]: 17 µM

O=C(O)C1CC(=O)N(c2ccc(OCc3ccccc3Cl)cc2)C1 (stereo unspecified)
Activity [3]: inactive

COc1ccc(-c2ccc(-c3nnn(C(C)C(=O)O)n3)cc2)cc1 (stereo unspecified)
Activity [3]: inactive

N#Cc1c(-c2ccc(Cl)cc2)cc(-c2ccccc2)nc1SCC(=O)O
IC50 [1]: 98 µM
IC50 [2]: 60 µM
